Data set [1] relates to Mus musculus. The data set can be described thus: Percent survival was determined over a period of 30 days after intraperitoneal administration of a dose of 18.8 mg/kg in mice. Type of data set: functional. Conditions: ip, 720 h. A digest of the protocol: (§1)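 Female C57 B16 mice (18-20 g), groups of 10, dosed ip in water or 10-20% aqueous ethanol (sometimes with Klucel or a Tween). Whole-body 1000-rad γ-irradiation 30 min after dosing. Survival was followed over 30 days, and animals alive beyond 30 days were counted as protected. Testing was done at Walter Reed Army Institute of Research.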

The test system of data set [2] is Mus musculus. Kind of data set: Percent survival was determined over a period of 30 days after intraperitoneal administration of a dose of 37.5 mg/kg in mice. Conditions: ip, 720 h. Type of data set: functional. The method in brief: as §1
For data set [3], the system named is Mus musculus. Kind of data set: Percent survival was determined over a period of 30 days after intraperitoneal administration of a dose of 75 mg/kg in mice. Format: functional. The method in brief:
as §1

Data set [4] in a line: Toxic dose was determined after (ip) administration of a dose of 75 mg/kg in mice at 1000-rad-gamma-radiation for 30 mins. Type of data set: toxicity, organism-based. Also on record: dose 75 mg/kg. Conditions: mouse, in vivo. The method in brief:
(§2)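 Drug-toxicity deaths were counted within the radioprotection groups: 10 female C57 B16 mice, dosed by the route stated, then given whole-body 1000-rad γ-irradiation 30 min later. Deaths attributed to compound toxicity occurred before day 5 and were scored separately from the 30-day survival count.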

A short description of data set [5]: Toxic dose was determined after (ip) administration of a dose of 18.8 mg/kg in mice at 1000-rad-gamma-radiation for 30 mins. Type of data set: toxicity, organism-based. The arrangement: dose 18.8 mg/kg. The following applies: mouse, in vivo. A digest of the protocol:
as §2

The test system of data set [6] is Mus musculus. Kind of data set: Percent survival was determined over a period of 30 days after intraperitoneal administration of a dose of 4.7 mg/kg in mice. Format: functional. Conditions: ip, 720 h. The method in brief: as §1
Data set [7] deals with Mus musculus. Kind of data set: Percent survival was determined over a period of 30 days after intraperitoneal administration of a dose of 9.4 mg/kg in mice. Format: functional. The following applies: ip, 720 h. The method in brief:
as §1

The nature of data set [8]: Toxic dose was determined after (ip) administration of a dose of 37.5 mg/kg in mice at 1000-rad-gamma-radiation for 30 mins. Format: toxicity, organism-based. Also on record: dose 37.5 mg/kg. The following applies: mouse, in vivo. A digest of the protocol: as §2
For data set [9], the species on record is Mus musculus. The data set can be described thus: Percent protective effect was determined in mice using 825 rads for 30 min. Type of data set: functional.
The subject of data set [10] is Mus musculus. Kind of data set: Percent survival was determined over a period of 30 days after intraperitoneal administration of a dose of 9.38 mg/kg in mice. The following applies: ip, 720 h. Type of data set: functional. A digest of the protocol: as §1
In data set [11] the test system is Mus musculus. Kind of data set: Percent survival was determined over a period of 30 days after intraperitoneal administration of a dose of 4.69 mg/kg in mice. Format: functional. Conditions: ip, 720 h. A digest of the protocol: as §1
Data set [12] relates to Mus musculus. The data set can be described thus: Percent survival was determined over a period of 30 days after intraperitoneal administration of a dose of 2.34 mg/kg in mice. Type of data set: functional. Conditions: ip, 720 h. The method in brief:
as §1

A short description of data set [13]: Toxic dose was determined after (ip) administration of a dose of 9.38 mg/kg in mice at 1000-rad-gamma-radiation for 30 mins. Type of data set: toxicity, organism-based. The arrangement: dose 9.38 mg/kg. Conditions: mouse, in vivo. The method in brief: as §2
The test system of data set [14] is Mus musculus. Kind of data set: Percent protective effect was determined in mice using 825 rads for 30 min after administration of 350 mg/kg. Format: functional.
Data set [15] has as its system Mus musculus. Kind of data set: Percent protective effect was determined in mice using 1000 rads for 30 min after administration of 25 mg/kg. Format: functional.
The subject of data set [16] is Mus musculus. The data set can be described thus: Percent survival was determined over a period of 30 days after intraperitoneal administration of a dose of 150 mg/kg in mice. Format: functional. The following applies: ip, 720 h. A digest of the protocol: as §1
For data set [17], the system named is Mus musculus. The data set can be described thus: Percent survival was determined over a period of 30 days after oral administration of a dose of 150 mg/kg in mice. Format: functional. Conditions: 720 h. A digest of the protocol:
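Female C57 B16 mice (18-20 g), groups of 10, dosed orally. Whole-body 1000-rad γ-irradiation 30 min after dosing. Percent survival was scored over 30 days, with mice surviving beyond 30 days counted as protected.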

Data set [18] is described as follows: Toxic dose was determined after (po) administration of a dose of 300 mg/kg in mice at 1000-rad-gamma-radiation for 30 mins. Format: toxicity, organism-based. Also on record: dose 300 mg/kg. Conditions: mouse, in vivo. A digest of the protocol: as §2
Data set [19] can be described thus: Toxic dose was determined after (ip) administration of a dose of 150 mg/kg in mice at 1000-rad-gamma-radiation for 30 mins. Type of data set: toxicity, organism-based. The arrangement: dose 150 mg/kg. The following applies: mouse, in vivo. A digest of the protocol: as §2
Data set [20] relates to Mus musculus. The data set can be described thus: Percent protective effect was determined in mice using 600 rads for 30 min after administration of 100 mg/kg. Format: functional.

For orientation: LD50 means the dose at which mortality reaches 50%. Compound `CN(C)CCNC(=Cc1ccc2ccccc2[n+]1C)NCCN(C)C.[I-]` came in with a survival at 18.8 mg/kg in data set [1] of 0%. In addition, the survival at 37.5 mg/kg in data set [2] was 0%. The compound also gave a survival at 75 mg/kg in data set [3] (Mus musculus, ip, 720 h) of 0%. The compound also gave an LD50 at 0.5 h in data set [4] of 90 mg/kg.

As to `COC(CN/C(=C/c1ccc2ccccc2[n+]1C)SC)OC.[I-]`, in data set [5], the LD50 at 0.5 h amounted to 30 mg/kg. In [6], this compound had a survival at 4.7 mg/kg of 0%. This compound displayed a survival at 18.8 mg/kg in data set [1] of 30%. The compound also had a survival at 9.4 mg/kg in data set [7] of 0%.

Compound `COCCN/C(=C/c1ccc2ccccc2[n+]1C)SC.[I-]` had an LD50 at 0.5 h in data set [8] of 50 mg/kg. Further, in [1], the survival at 18.8 mg/kg came out at 0%. In data set [2], this compound returned a survival at 37.5 mg/kg of 0%. Further, the survival at 9.4 mg/kg in [7] stood at 0%.

As for `O=[N+]([O-])c1ccc(CSC(=S)C[n+]2ccccc2)cc1.[Cl-]`, the Protective effect in data set [9] is on record as 33%.

`CS/C(=C\c1ccc2cc(C)ccc2[n+]1C)N1CCOCC1.[I-]` displayed a survival at 9.38 mg/kg in data set [10] of 60%. Besides, the survival at 4.69 mg/kg in data set [11] was 0%. This compound also returned a survival at 2.34 mg/kg in data set [12] of 0%. Besides, the LD50 at 0.5 h in [13] was determined as 15 mg/kg.

The compound `N#CC(C#N)=C([S-])[S-].[K+].[K+]` returned a Protective effect in [14] of more than 25%.

In data set [5], `CS/C(=C\c1cccc[n+]1C)N1CCN(C)CC1.[I-]` registered an LD50 at 0.5 h of 60 mg/kg. In addition, the survival at 4.7 mg/kg in data set [6] amounted to 0%. In addition, the survival at 18.8 mg/kg in [1] amounted to 10%. In data set [7], this compound gave a survival at 9.4 mg/kg of 0%.

Turning to `N#CC(C#N)=C([S-])[S-].[Zn+2]`, the Protective effect in data set [15] is listed as less than 25%.

In the case of `NC(=O)c1ccc[n+](CC(=S)[S-])c1`, in [9], the Protective effect is on record as more than 45%.

Compound `C=CCSC(=S)C[n+]1ccccc1.[Cl-]` gave a Protective effect in data set [9] of more than 17%.

`CS/C(=C\c1ccc2ccccc2[n+]1C)NCCCO.[I-]`: the LD50 at 0.5 h in data set [8] was 50 mg/kg. Further, in data set [1], the survival at 18.8 mg/kg is 0%. The survival at 37.5 mg/kg in [2] amounted to 0%. Also, in data set [7], the survival at 9.4 mg/kg was found to be 0%.

`CSC(=Cc1ccc2ccccc2[n+]1C)SC.[I-]`: the survival at 150 mg/kg in data set [16] was found to be 60%; in data set [17], 10%. In addition, the survival at 37.5 mg/kg in data set [2] is 0%. Moreover, the Survival in data set [3] (75 mg/kg) stood at 0%. Moreover, the LD50 at 0.5 h in data set [18] is more than 300 mg/kg; in [19] it was 300 mg/kg.

Turning to `CCOC(=O)C(C#N)=C([S-])[S-].[K+].[K+]`, in [20], the Protective effect amounted to 50%.

In the case of `CSC(=Cc1cccc[n+]1C)SC.[I-]`, the LD50 at 0.5 h in [5] was found to be 30 mg/kg. The compound also gave a survival at 4.7 mg/kg in [6] of 0%. This compound gave a survival at 18.8 mg/kg in [1] of 50%. The compound also gave a survival at 9.4 mg/kg in data set [7] of 0%.
